# From ChEMBL document CHEMBL1151848, “Aryl nucleoside H-phosphonates. Part 16: synthesis and anti-HIV-1 activity of di-aryl nucleoside phosphotriesters” (Bioorg Med Chem, 2009)
# System: not listed separately
# Assay: Chemical stability assessed as chemical hydrolysis half life in RPMI-1640 culture medium by HPLC analysis
# Assay type: physicochemical
# Details: not given
# Summary of the method: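 Chemical hydrolysis of the compounds was followed in RPMI-1640 medium alone.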
row,Compound,half-life [h]
1,Cc1cn([C@H]2C[C@H](N=[N+]=[N-])[C@@H](COP(=O)(Oc3ccccc3)Oc3cncc(Cl)c3)O2)c(=O)[nH]c1=O (stereo partly specified),25.1
2,Cc1cn([C@H]2C[C@H](N=[N+]=[N-])[C@@H](COP(=O)(Oc3ccccc3)Oc3ccncc3)O2)c(=O)[nH]c1=O (stereo partly specified),12.8
3,Cc1cn([C@H]2C[C@H](N=[N+]=[N-])[C@@H](COP(=O)(Oc3ccc(Br)cc3)Oc3cccnc3)O2)c(=O)[nH]c1=O (stereo partly specified),44.3
4,Cc1cn([C@H]2C[C@H](N=[N+]=[N-])[C@@H](COP(=O)(Oc3ccncc3)Oc3cccnc3)O2)c(=O)[nH]c1=O (stereo partly specified),8.55

# System: not listed separately
# Assay: Selectivity index, ratio of CC50 for human MT4 cells to EC50 for HIV1 3B
# Assay type: toxicity, cell-based
# Details: read-out: Ratio CC50/EC50
row,Compound,selectivity ratio
1,Cc1cn([C@H]2C[C@H](N=[N+]=[N-])[C@@H](COP(=O)(Oc3ccccc3)Oc3cncc(Cl)c3)O2)c(=O)[nH]c1=O (stereo partly specified),2500
2,Cc1cn([C@H]2C[C@H](N=[N+]=[N-])[C@@H](COP(=O)(Oc3ccccc3)Oc3ccncc3)O2)c(=O)[nH]c1=O (stereo partly specified),> 10000
3,Cc1cn([C@H]2C[C@H](N=[N+]=[N-])[C@@H](COP(=O)(Oc3ccc(Br)cc3)Oc3cccnc3)O2)c(=O)[nH]c1=O (stereo partly specified),3130
4,Cc1cn([C@H]2C[C@H](N=[N+]=[N-])[C@@H](COP(=O)(Oc3ccncc3)Oc3cccnc3)O2)c(=O)[nH]c1=O (stereo partly specified),> 5000

# System: Human immunodeficiency virus 1
# Assay: Antiviral activity against HIV1 3B infected in human MT4 cells assessed as protection from virus-induced cytopathogenicity after 4 days by MTT assay
# Assay type: functional, organism-based
# Details: Human immunodeficiency virus 1, 3B, MT4, 96 h
# Summary of the method: (§1)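 MT-4 cells, acutely infected at m.o.i. 0.01, were used to read inhibition of HIV-1-induced cytopathogenicity. Compounds were made as 100 mM DMSO stocks and diluted in culture medium. Viability was read by MTT. EC50 is the concentration giving 50% protection, as the mean (+SD) of three independent determinations.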
row,Compound,EC50 [µM]
1,Cc1cn([C@H]2C[C@H](N=[N+]=[N-])[C@@H](COP(=O)(Oc3ccccc3)Oc3cncc(Cl)c3)O2)c(=O)[nH]c1=O (stereo partly specified),0.04
2,Cc1cn([C@H]2C[C@H](N=[N+]=[N-])[C@@H](COP(=O)(Oc3ccccc3)Oc3ccncc3)O2)c(=O)[nH]c1=O (stereo partly specified),0.01
3,Cc1cn([C@H]2C[C@H](N=[N+]=[N-])[C@@H](COP(=O)(Oc3ccc(Br)cc3)Oc3cccnc3)O2)c(=O)[nH]c1=O (stereo partly specified),0.03
4,Cc1cn([C@H]2C[C@H](N=[N+]=[N-])[C@@H](COP(=O)(Oc3ccncc3)Oc3cccnc3)O2)c(=O)[nH]c1=O (stereo partly specified),0.02

# System: Human immunodeficiency virus 1
# Assay: Antiviral activity against non-nucleoside reverse transcriptase inhibitor-resistant HIV1 bearing reverse transcriptase A17 (K103N, Y181C) mutation infected in human MT4 cells assessed as protection from virus-induced cytopathogenicity after 4 days by MTT assay
# Assay type: functional, organism-based
# Details: Human immunodeficiency virus 1, MT4, 96 h
# Summary of the method: as §1
row,Compound,EC50 [µM]
1,Cc1cn([C@H]2C[C@H](N=[N+]=[N-])[C@@H](COP(=O)(Oc3ccccc3)Oc3cncc(Cl)c3)O2)c(=O)[nH]c1=O (stereo partly specified),0.01
2,Cc1cn([C@H]2C[C@H](N=[N+]=[N-])[C@@H](COP(=O)(Oc3ccccc3)Oc3ccncc3)O2)c(=O)[nH]c1=O (stereo partly specified),0.008
3,Cc1cn([C@H]2C[C@H](N=[N+]=[N-])[C@@H](COP(=O)(Oc3ccc(Br)cc3)Oc3cccnc3)O2)c(=O)[nH]c1=O (stereo partly specified),0.01
4,Cc1cn([C@H]2C[C@H](N=[N+]=[N-])[C@@H](COP(=O)(Oc3ccncc3)Oc3cccnc3)O2)c(=O)[nH]c1=O (stereo partly specified),0.007

# System: not listed separately
# Assay: Cytotoxicity against human MT4 cells after 96 hrs by MTT assay
# Assay type: cell-based
# Details: not given
# Summary of the method: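 Exponentially growing mock-infected MT-4 cells were seeded at 1 × 10⁵ cells/ml in RPMI-1640 with 10% FCS, penicillin G and streptomycin. They were incubated with serial compound dilutions at 37 °C in humidified 5% CO₂, and viability was read by MTT after 96 h. CC50 is the concentration reducing viability by 50%, as the mean of three independent determinations.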
row,Compound,CC50 at 96 h [µM]
1,Cc1cn([C@H]2C[C@H](N=[N+]=[N-])[C@@H](COP(=O)(Oc3ccccc3)Oc3cncc(Cl)c3)O2)c(=O)[nH]c1=O (stereo partly specified),100
2,Cc1cn([C@H]2C[C@H](N=[N+]=[N-])[C@@H](COP(=O)(Oc3ccccc3)Oc3ccncc3)O2)c(=O)[nH]c1=O (stereo partly specified),> 100
3,Cc1cn([C@H]2C[C@H](N=[N+]=[N-])[C@@H](COP(=O)(Oc3ccc(Br)cc3)Oc3cccnc3)O2)c(=O)[nH]c1=O (stereo partly specified),94
4,Cc1cn([C@H]2C[C@H](N=[N+]=[N-])[C@@H](COP(=O)(Oc3ccncc3)Oc3cccnc3)O2)c(=O)[nH]c1=O (stereo partly specified),> 100

# System: Human immunodeficiency virus 1
# Assay: Antiviral activity against efavirenz-resistant HIV1 infected in human MT4 cells assessed as protection from virus-induced cytopathogenicity after 4 days by MTT assay
# Assay type: functional, organism-based
# Details: Human immunodeficiency virus 1, MT4, 96 h
# Summary of the method: as §1
row,Compound,EC50 [µM]
1,Cc1cn([C@H]2C[C@H](N=[N+]=[N-])[C@@H](COP(=O)(Oc3ccccc3)Oc3cncc(Cl)c3)O2)c(=O)[nH]c1=O (stereo partly specified),0.01
2,Cc1cn([C@H]2C[C@H](N=[N+]=[N-])[C@@H](COP(=O)(Oc3ccccc3)Oc3ccncc3)O2)c(=O)[nH]c1=O (stereo partly specified),0.01
3,Cc1cn([C@H]2C[C@H](N=[N+]=[N-])[C@@H](COP(=O)(Oc3ccc(Br)cc3)Oc3cccnc3)O2)c(=O)[nH]c1=O (stereo partly specified),0.02
4,Cc1cn([C@H]2C[C@H](N=[N+]=[N-])[C@@H](COP(=O)(Oc3ccncc3)Oc3cccnc3)O2)c(=O)[nH]c1=O (stereo partly specified),0.01

# System: Human immunodeficiency virus 1
# Assay: Antiviral activity against MDR1-resistant HIV1 infected in human MT4 cells assessed as protection from virus-induced cytopathogenicity after 4 days by MTT assay
# Assay type: functional, organism-based
# Details: Human immunodeficiency virus 1, MT4, 96 h
# Summary of the method: as §1
row,Compound,EC50 [µM]
1,Cc1cn([C@H]2C[C@H](N=[N+]=[N-])[C@@H](COP(=O)(Oc3ccccc3)Oc3cncc(Cl)c3)O2)c(=O)[nH]c1=O (stereo partly specified),0.6
2,Cc1cn([C@H]2C[C@H](N=[N+]=[N-])[C@@H](COP(=O)(Oc3ccccc3)Oc3ccncc3)O2)c(=O)[nH]c1=O (stereo partly specified),0.1
3,Cc1cn([C@H]2C[C@H](N=[N+]=[N-])[C@@H](COP(=O)(Oc3ccc(Br)cc3)Oc3cccnc3)O2)c(=O)[nH]c1=O (stereo partly specified),0.5
4,Cc1cn([C@H]2C[C@H](N=[N+]=[N-])[C@@H](COP(=O)(Oc3ccncc3)Oc3cccnc3)O2)c(=O)[nH]c1=O (stereo partly specified),1.2

# System: Human immunodeficiency virus 1
# Assay: Antiviral activity against non-nucleoside reverse transcriptase inhibitor-resistant HIV1 bearing reverse transcriptase N119 (Y181C) mutation infected in human MT4 cells assessed as protection from virus-induced cytopathogenicity after 4 days by MTT assay
# Assay type: functional, organism-based
# Details: Human immunodeficiency virus 1, MT4, 96 h
# Summary of the method: as §1
row,Compound,EC50 [µM]
1,Cc1cn([C@H]2C[C@H](N=[N+]=[N-])[C@@H](COP(=O)(Oc3ccccc3)Oc3cncc(Cl)c3)O2)c(=O)[nH]c1=O (stereo partly specified),0.05
2,Cc1cn([C@H]2C[C@H](N=[N+]=[N-])[C@@H](COP(=O)(Oc3ccccc3)Oc3ccncc3)O2)c(=O)[nH]c1=O (stereo partly specified),0.01
3,Cc1cn([C@H]2C[C@H](N=[N+]=[N-])[C@@H](COP(=O)(Oc3ccc(Br)cc3)Oc3cccnc3)O2)c(=O)[nH]c1=O (stereo partly specified),0.05
4,Cc1cn([C@H]2C[C@H](N=[N+]=[N-])[C@@H](COP(=O)(Oc3ccncc3)Oc3cccnc3)O2)c(=O)[nH]c1=O (stereo partly specified),0.01

# System: Human immunodeficiency virus 1
# Assay: Antiviral activity against azidothymidine-resistant HIV1 infected in human MT4 cells assessed as protection from virus-induced cytopathogenicity after 4 days by MTT assay
# Assay type: functional, organism-based
# Details: Human immunodeficiency virus 1, MT4, 96 h
# Summary of the method: as §1
row,Compound,EC50 [µM]
1,Cc1cn([C@H]2C[C@H](N=[N+]=[N-])[C@@H](COP(=O)(Oc3ccccc3)Oc3cncc(Cl)c3)O2)c(=O)[nH]c1=O (stereo partly specified),1.5
2,Cc1cn([C@H]2C[C@H](N=[N+]=[N-])[C@@H](COP(=O)(Oc3ccccc3)Oc3ccncc3)O2)c(=O)[nH]c1=O (stereo partly specified),0.4
3,Cc1cn([C@H]2C[C@H](N=[N+]=[N-])[C@@H](COP(=O)(Oc3ccc(Br)cc3)Oc3cccnc3)O2)c(=O)[nH]c1=O (stereo partly specified),1.8
4,Cc1cn([C@H]2C[C@H](N=[N+]=[N-])[C@@H](COP(=O)(Oc3ccncc3)Oc3cccnc3)O2)c(=O)[nH]c1=O (stereo partly specified),2.3
